In ChEMBL document CHEMBL1122670, “Synthesis of previously inaccessible quinazolines and 1,4-benzodiazepines as potential anticonvulsants” (J Med Chem, 1984):
Where “and” joins values, the source holds several entries; their conditions need not be identical. Equal entries are not always repeated. Calls of active or inactive are those of the source.

Assays:
[1] = system: Mus musculus; test: Effective dose (ED50) was determined in sc Met (pentylenetetrazole) seizure threshold test; I = Inactive at all doses including 600 mg/kg; assay type: functional, organism-based; parameters: dose 600 mg/kg
Summary of the method: (§1)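 ADD Program screen in mice. Doses of 30, 100, 300 and 600 mg/kg were given, four animals per dose, with tests at 30 min and at 4 h. sc Met endpoint: no threshold seizure (single clonic spasm of 5 s) after an sc convulsant dose 99 of pentylenetetrazol. Rotorod assessed acute neurotoxicity. ED50/TD50 were estimated graphically; Litchfield-Wilcoxon 95% confidence limits were added for selected cases.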

[2] = system: Mus musculus; test: Evaluated for seizure threshold test at a dose 75 mg/kg &MST is the metrazole seizure threshold to persistent clonus; I = Inactive.; assay type: functional, organism-based; parameters: dose 75 mg/kg
Summary of the method: (§2)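 0.5% pentylenetetrazol (with 0.9% NaCl and 0.001% heparin) was infused into a lateral tail vein at 6.31 μL/s. Time to 3 s of persistent clonus (MST) or hindlimb tonic flexion (MMT) was converted to mg/kg infused. Tested at 0.5 h (some at 4 h or 1 h). Results are % change from controls, by Student's t test.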

[3] = system: Mus musculus; test: Evaluated for seizure threshold test at a dose 75 mg/kg &MMT is the maximal metrazole threshold to tonic flexion.; assay type: functional; summary of the method: as §2
[4] = Compound was determined in rotarod test and expressed as TD50; assay type: ADME, organism-based; settings: mouse, in vivo
Summary of the method: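 ADD Program screen in mice. Doses of 30, 100, 300 and 600 mg/kg were given, four animals per dose, with tests at 30 min and at 4 h. sc Met endpoint: no threshold seizure (single clonic spasm of 5 s) after an sc convulsant dose 99 of pentylenetetrazol. Rotorod assessed acute neurotoxicity.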

[5] = system: Mus musculus; test: Effective dose (ED50) was determined in sc Met (pentylenetetrazole) seizure threshold test; I = Inactive.; assay type: functional, organism-based; summary of the method: as §1
[6] = organism: Mus musculus; test: Compound was determined in rotarod test and expressed as TD50; I = Inactive.; assay type: ADME, organism-based; settings: in vivo; summary of the method: as §1
[7] = system: Mus musculus; test: Evaluated for seizure threshold test at a dose 25 mg/kg &MST is the metrazole seizure threshold to persistent clonus; I = Inactive.; assay type: functional, organism-based; parameters: dose 25 mg/kg; summary of the method: as §2
[8] = system: Mus musculus; test: Evaluated for seizure threshold test at a dose 25 mg/kg &MMT is the maximal metrazole threshold to tonic flexion; I = Inactive.; assay type: functional, organism-based; parameters: dose 25 mg/kg; summary of the method: as §2
[9] = system: Mus musculus; test: Evaluated for seizure threshold test at a dose 300 mg/kg &MMT is the maximal metrazole threshold to tonic flexion; I = Inactive; assay type: functional, organism-based; parameters: dose 300 mg/kg
Summary of the method: (§3)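 At 0.5 h (some at 1 or 4 h), 0.5% pentylenetetrazol in 0.9% NaCl with 0.001% heparin was infused into the tail vein at 6.31 μL/s. Time to 3 s persistent clonus (MST) or tonic flexion (MMT) was converted to mg/kg, reported as % change vs controls, Student's t test.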

[10] = system: GABA-A receptor; anion channel; test: Inhibition of binding to GABA-A central benzodiazepine receptor (Inactive); assay type: protein-complex assay, Mus musculus
[11] = system: Mus musculus; test: Evaluated for seizure threshold test at a dose 300 mg/kg &MST is the metrazole seizure threshold to persistent clonus; assay type: functional; summary of the method: as §3
[12] = system: Mus musculus; test: Evaluated for seizure threshold test at a dose 1.0 mg/kg &MST is the metrazole seizure threshold to persistent clonus; assay type: functional; summary of the method: as §3
[13] = system: Mus musculus; test: Evaluated for seizure threshold test at a dose 1.0 mg/kg &MMT is the maximal metrazole threshold to tonic flexion.; assay type: functional; summary of the method: as §3
[14] = system: Mus musculus; test: Evaluated for seizure threshold test at a dose 0.2 mg/kg &MMT is the maximal metrazole threshold to tonic flexion.; assay type: functional; summary of the method: as §3
[15] = system: Mus musculus; test: Evaluated for seizure threshold test at a dose 0.2 mg/kg &MST is the metrazole seizure threshold to persistent clonus; assay type: functional; summary of the method: as §3
[16] = system: Mus musculus; test: Effective dose (ED50) was determined in sc Met (pentylenetetrazole) seizure threshold test; assay type: functional; summary of the method: as §1
[17] = system: Mus musculus; test: Evaluated for seizure threshold test at a dose 100 mg/kg & MMT is the maximal metrazole threshold to tonic flexion; I - inactive; assay type: functional, organism-based; parameters: dose 100 mg/kg; summary of the method: as §2
[18] = system: Mus musculus; test: Evaluated for seizure threshold test at a dose 100 mg/kg & MST is the metrazole seizure threshold to persistent clonus; assay type: functional; summary of the method: as §3
[19] = system: Mus musculus; test: Evaluated for seizure threshold test at a dose 100 mg/kg & MMT is the maximal metrazole threshold to tonic flexion.; assay type: functional; summary of the method: as §3
[20] = system: Mus musculus; test: Evaluated for seizure threshold test at a dose 30 mg/kg & MMT is the maximal metrazole threshold to tonic flexion; I = Inactive.; assay type: functional, organism-based; parameters: dose 30 mg/kg; summary of the method: as §2
[21] = system: Mus musculus; test: Evaluated for seizure threshold test at a dose 30 mg/kg & MST is the metrazole seizure threshold to persistent clonus; assay type: functional; summary of the method: as §3
[22] = Compound was evaluated for median lethal dose; assay type: ADME, organism-based; settings: mouse, in vivo
[23] = system: Mus musculus; test: Evaluated for seizure threshold test at a dose 30 mg/kg &MST is the metrazole seizure threshold to persistent clonus; assay type: functional; summary of the method: as §3
[24] = system: Mus musculus; test: Evaluated for seizure threshold test at a dose 30 mg/kg &MMT is the maximal metrazole threshold to tonic flexion.; assay type: functional; summary of the method: as §3
[25] = system: Mus musculus; test: Evaluated for seizure threshold test at a dose 50 mg/kg &MMT is the maximal metrazole threshold to tonic flexion.; assay type: functional; summary of the method: as §3
[26] = system: Mus musculus; test: Evaluated for seizure threshold test at a dose 50 mg/kg &MST is the metrazole seizure threshold to persistent clonus; assay type: functional; summary of the method: as §3
[27] = system: Mus musculus; test: Evaluated for seizure threshold test at a dose 1 mg/kg &MST is the metrazole seizure threshold to persistent clonus; assay type: functional; summary of the method: as §3
[28] = system: Mus musculus; test: Evaluated for seizure threshold test at a dose 1 mg/kg &MMT is the maximal metrazole threshold to tonic flexion.; assay type: functional; summary of the method: as §3
[29] = target: GABA-A receptor; anion channel; test: Binding affinity for umolar GABA-A central benzodiazepine receptor; assay type: protein-complex assay, Mus musculus
[30] = system: Mus musculus; test: Evaluated for seizure threshold test at a dose 600 mg/kg &MMT is the maximal metrazole threshold to tonic flexion.; assay type: functional; summary of the method: as §2
[31] = system: Mus musculus; test: Evaluated for seizure threshold test at a dose 600 mg/kg &MST is the metrazole seizure threshold to persistent clonus; assay type: functional; summary of the method: as §3
[32] = system: Mus musculus; test: Evaluated for seizure threshold test at a dose 300 mg/kg & MMT is the maximal metrazole threshold to tonic flexion; I - Inactive.; assay type: functional; summary of the method: as §2
[33] = system: Mus musculus; test: Evaluated for seizure threshold test at a dose 100 mg/kg & MMT is the maximal metrazole threshold to tonic flexion; I - Inactive.; assay type: functional, organism-based; parameters: dose 100 mg/kg; summary of the method: as §2
[34] = system: Mus musculus; test: Evaluated for seizure threshold test at a dose 300 mg/kg & MST is the metrazole seizure threshold to persistent clonus; assay type: functional; summary of the method: as §3
[35] = target: GABA-A receptor; anion channel (Mus musculus) (UniProt Q8BHJ7+P26048+Q8QZW7+P50571+Q9R0Y8+P22723+A2AMW3+P62812+Q9JLF1+P26049+P22933+Q9D6F4+P63080+P27681+P16305); test: Inhibition of binding to GABA-A central benzodiazepine receptor (inactive); assay type: protein-complex assay
[36] = system: Mus musculus; test: Evaluated for seizure threshold test at a dose 100 mg/kg & MST is the metrazole seizure threshold to persistent clonus; I = inactive; assay type: functional, organism-based; parameters: dose 100 mg/kg; summary of the method: as §3
[37] = system: Mus musculus; test: Evaluated for seizure threshold test at a dose 100 mg/kg & MMT is the maximal metrazole threshold to tonic flexion; I = inactive; assay type: functional, organism-based; parameters: dose 100 mg/kg; summary of the method: as §3
[38] = system: Mus musculus; test: Evaluated for seizure threshold test at a dose 300 mg/kg & MMT is the maximal metrazole threshold to tonic flexion; I - inactive; assay type: functional, organism-based; parameters: dose 300 mg/kg; summary of the method: as §3

## Cc1cc2c(c(C#N)c1C)NC(=O)NC2C (centres undefined)
[1]
  ED50: inactive
[2]
  Change: Not significant
[3]
  Change: -16%
[4]
  TD50: 300 mg/kg

## Cc1cc2c(-c3ccccc3F)nc(O)nc2c(C#N)c1C
[5]
  ED50: inactive
[6]
  TD50: Not Active
[7]
  Change: Not significant
[8]
  Change: Not significant

## Cc1cc2c(c(C#N)c1C)NC(=O)CN=C2C1CC1
[9]
  Change: inactive
[1]
  ED50: inactive
[4]
  TD50: 600 mg/kg
[10]
  IC50: Not Active
[11]
  Change: 300%

## CN1C(=O)CN=C(c2ccccc2)c2cc(Cl)ccc21 [DIAZEPAM]
[12]
  Change: 60%
[4]
  TD50: 7.3 mg/kg
[13]
  Change: 40%
[14]
  Change: 15%
[15]
  Change: 50%
[16]
  ED50: 0.17 mg/kg

## Cc1cc(C(=O)c2ccccc2)c(NC(=O)CBr)c(C#N)c1C
[17]
  Change: inactive
[18]; 100 mg/kg
  Change: 70% and 37%
[19]
  Change: 49%
[4]
  TD50: 600 mg/kg
[16]
  ED50: 480 mg/kg

## CC1=NCC(=O)Nc2c1cc(C)c(C)c2C#N
[20]
  Change: Not significant
[1]
  ED50: inactive
[21]
  Change: 30%
[22]
  LD50: 150 mg/kg
[4]
  TD50: 70 mg/kg

## Cc1ccccc1-n1c(C)nc2ccccc2c1=O [METHAQUALONE]
[23]
  Change: 18%
[24]
  Change: 17%
[25]
  Change: 40%
[26]
  Change: 42%

## Cc1cc2c(C3CCCCC3)nc(O)nc2c(C#N)c1C
[9]
  Change: inactive
[4]
  TD50: > 600 mg/kg
[10]
  IC50: Not Active
[11]
  Change: 44%
[16]
  ED50: 260 mg/kg

## Cc1cc2c(-c3ccccc3F)ncnc2c(C#N)c1C
[5]
  ED50: inactive
[6]
  TD50: Not Active
[7]
  Change: Not significant
[8]
  Change: Not significant

## O=C1CN=C(c2ccccc2)c2cc(Cl)ccc2N1 [NORDAZEPAM]
[27]
  Change: 70%
[28]
  Change: 35%
[14]
  Change: inactive
[15]
  Change: 48%
[29]
  Ki: 73 µM
[16]
  ED50: 0.28 mg/kg

## Cc1cc2c(C)nc(O)nc2c(C#N)c1C
[5]
  ED50: inactive
[6]
  TD50: Not Active
[7]
  Change: Not significant
[8]
  Change: Not significant

## Cc1cc(C(=O)C2CC2)c(N)c(C#N)c1C
[30]
  Change: 37%
[4]
  TD50: > 600 mg/kg
[31]
  Change: 23%
[16]
  ED50: 600 mg/kg

## CC1N=CNc2c1cc(-c1ccccc1)c(-c1ccccc1)c2C#N (centres undefined)
[5]
  ED50: inactive
[6]
  TD50: Not Active
[7]
  Change: Not significant
[8]
  Change: Not significant

## CC(=O)c1cc(C)c(C)c(C#N)c1NC(=O)CBr
[32]
  Change: -17%
[18]
  Change: -14%
[4]
  TD50: 600 mg/kg
[33]
  Change: Not significant
[34]
  Change: -22%
[16]
  ED50: 500 mg/kg

## Cc1cc2c(c(C#N)c1C)NC(=O)CN=C2c1ccccc1
[35]
  Change: inactive
[22]; read-out: LD
  LD50: > 2 mg/kg
[36]
  Change: inactive
[4]
  TD50: > 1000 mg/kg
[37]
  Change: inactive
[38]
  Change: inactive
[34]
  Change: 44%
[16]
  ED50: 370 mg/kg
